For one data set, the system named is Rattus norvegicus. The data set is described as follows: Oral absorption in rat at 20 mg/kg, po. The format is ADME, organism-based. Details: dose 20 mg/kg, route oral; call rule not given here. The settings on record: in vivo. Put shortly:
(§1)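 Rats dosed orally at 20 mg/kg in 0.5% methocel, given as the water-soluble sodium salt of the hydroxy-acid precursor that cyclizes to the coumarin.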

Data set [1] has as its target T1, Polyunsaturated fatty acid 5-lipoxygenase (Homo sapiens, UniProt P09917).
T1 sequence (P09917 whole entry): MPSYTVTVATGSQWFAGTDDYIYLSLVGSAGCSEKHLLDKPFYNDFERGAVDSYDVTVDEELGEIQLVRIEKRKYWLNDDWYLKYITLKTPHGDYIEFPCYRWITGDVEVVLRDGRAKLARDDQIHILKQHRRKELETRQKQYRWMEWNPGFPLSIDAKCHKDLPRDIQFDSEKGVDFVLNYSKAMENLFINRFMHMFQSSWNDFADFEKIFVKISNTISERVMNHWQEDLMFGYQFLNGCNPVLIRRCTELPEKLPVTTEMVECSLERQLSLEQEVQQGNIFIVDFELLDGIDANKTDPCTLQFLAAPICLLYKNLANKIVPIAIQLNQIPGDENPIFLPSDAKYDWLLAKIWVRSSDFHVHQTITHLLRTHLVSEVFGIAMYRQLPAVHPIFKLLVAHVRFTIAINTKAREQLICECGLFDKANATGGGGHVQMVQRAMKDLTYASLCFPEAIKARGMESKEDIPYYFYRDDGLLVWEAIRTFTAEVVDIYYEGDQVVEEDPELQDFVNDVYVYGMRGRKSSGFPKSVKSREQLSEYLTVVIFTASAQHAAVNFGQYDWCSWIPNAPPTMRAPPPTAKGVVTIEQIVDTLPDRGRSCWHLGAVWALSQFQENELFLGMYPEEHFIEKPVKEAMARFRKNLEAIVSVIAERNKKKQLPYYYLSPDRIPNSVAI
As to the kind of experiment: Inhibition of human 5-LO.

Data set [2] concerns the target T1, Polyunsaturated fatty acid 5-lipoxygenase. As to the kind of experiment: Inhibition of LTB4 production in calcium ionophore A-23187-stimulated human polymorphonuclear leukocyte. The format is functional.
The target is the same in data set [3]. The data set is described as follows: Inhibition of LTB4 production in calcium ionophore A-23187-stimulated human whole blood. The format is functional, tissue-based.
Data set [4] in a line: Oral bioavailability in squirrel monkey at 10 mg/kg, po. The format is ADME, organism-based, Saimiri sciureus. The settings on record: in vivo.
Data set [5] can be described thus: Cmax in squirrel monkey at 10 mg/kg, po after 2 hrs. The settings on record: in vivo. The format is ADME, organism-based, Saimiri sciureus. Also noted: dose 10 mg/kg, route oral.
The target of data set [6] is T2, Polyunsaturated fatty acid 5-lipoxygenase (Rattus norvegicus) (UniProt P12527).
T2 sequence (whole entry): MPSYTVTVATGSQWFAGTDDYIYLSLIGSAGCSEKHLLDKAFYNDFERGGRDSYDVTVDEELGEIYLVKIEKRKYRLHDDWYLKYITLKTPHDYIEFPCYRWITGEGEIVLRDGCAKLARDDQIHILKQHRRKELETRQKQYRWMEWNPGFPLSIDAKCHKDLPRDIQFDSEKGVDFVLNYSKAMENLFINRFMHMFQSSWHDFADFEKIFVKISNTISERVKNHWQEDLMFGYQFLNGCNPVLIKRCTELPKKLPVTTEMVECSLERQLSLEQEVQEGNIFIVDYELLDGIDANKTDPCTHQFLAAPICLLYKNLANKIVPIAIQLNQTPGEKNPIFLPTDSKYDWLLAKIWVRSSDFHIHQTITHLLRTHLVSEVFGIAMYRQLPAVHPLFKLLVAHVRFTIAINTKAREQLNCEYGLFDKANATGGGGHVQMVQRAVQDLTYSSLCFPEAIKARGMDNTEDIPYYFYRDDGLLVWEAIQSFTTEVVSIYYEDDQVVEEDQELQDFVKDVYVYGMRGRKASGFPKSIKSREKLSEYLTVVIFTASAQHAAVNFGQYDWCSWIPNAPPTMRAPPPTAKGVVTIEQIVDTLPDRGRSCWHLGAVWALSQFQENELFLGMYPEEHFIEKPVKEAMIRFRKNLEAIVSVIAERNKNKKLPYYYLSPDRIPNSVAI
The data set is described as follows: Activity against carrageenan-induced inflammation in orally dosed rat pleural cavity assessed as inhibition of LTB4 biosynthesis after 2 hrs. The format is functional, organism-based.

The nature of data set [7]: Oral bioavailability in rat at 20 mg/kg, po. The settings on record: in vivo. The format is ADME, organism-based. Put shortly:
as §1

Data set [8] can be described thus: Cmax in rat at 20 mg/kg, po. Conditions: in vivo. The format is ADME, organism-based. Details: dose 20 mg/kg, route oral. Put shortly: as §1

On to `O=c1cc(-c2ccc(F)cc2)c2ccc(Sc3cc(F)cc(C(O)(C(F)(F)F)C(F)(F)F)c3)cc2o1`, for which, in the data set with Rattus norvegicus, the Fa entry is listed as “Not Active”.
Regarding `O=c1cc(-c2ccoc2)c2ccc(Sc3cc(F)cc(C(O)(C(F)(F)F)C(F)(F)F)c3)cc2o1`, the IC50 – broadly, the point on the concentration scale where inhibition reaches its midpoint – in data set [1] came out at 9 nM; in data set [2] it was 0.8 nM; in data set [3], 52 nM.
As to `O=c1cc(-c2ccoc2)c2ccc(COc3cc(F)cc([C@]4(O)C[C@H]5CO[C@@H](C4)O5)c3)cc2o1`, the figures for the IC50 in data set [1], in data set [2] and in [3] were 200 nM, 3 nM and 48 nM, respectively.
In the same order, the values of `O=c1cc(-c2ccccc2)c2ccc(Sc3cc(F)cc(C(O)(C(F)(F)F)C(F)(F)F)c3)cc2o1` are 26 nM, 0.5 nM and 88 nM.
Turning to `O=C([O-])/C=C(/c1ccc(F)cc1)c1ccc(Sc2cc(F)cc(C(O)(C(F)(F)F)C(F)(F)F)c2)cc1[O-].[Na+].[Na+]`, the bioavailability (in general, dose-corrected exposure relative to a reference, in per cent) was 30% in data set [4] and 100% in data set [7]. Further, the Cmax (in general, the highest concentration seen after dosing) in [5] is 1.2 µM; in data set [8] it was 16 µM. In data set [6], the ED50 – broadly, the dose at which the effect has come halfway, by size or by number of responders – stood at 1.6 mg/kg.
In the case of `O=c1cc(-c2ccc(F)cc2)c2ccc(COc3cc(F)cc(C(O)(C(F)(F)F)C(F)(F)F)c3)cc2o1`, the IC50 in [1] turned out to be 55 nM; in data set [2], 1.9 nM; in data set [3], 150 nM.

These data come from ChEMBL document CHEMBL1147648, “Substituted coumarins as potent 5-lipoxygenase inhibitors” (Bioorg Med Chem Lett, 2006).
